# Measurements of several laboratories.
# Target: High affinity nerve growth factor receptor (NTRK1, Homo sapiens, UniProt P04629)
Structure (SMILES),test,setting,quantity,result
O=C(Nc1cnn(-c2csc(C(=O)NC3COC3)c2)c1)Nc1ccccc1Cl,"enzyme activity, inhibitor",5 µM,remaining activity,100%
O=C(Cc1ccc(C(F)(F)F)cc1)Nc1cccc(C(=O)Nc2ccc3[nH]ncc3c2)c1,"enzyme activity, inhibitor, FRET",1 µM,inhibition,46%
Cc1ccc(C(=O)Nc2ccc(CN3CCN(C)CC3)c(C(F)(F)F)c2)cc1C#Cc1cnc2cccnn12,cell-free assay,23.5 nM,remaining signal,26%
CCCOc1ccc(OC)c(F)c1C(=O)c1ccc(C(=O)N[C@@H]2CNC[C@H]2NC(=O)c2ccc3[nH]ncc3c2)cc1,"enzyme activity, inhibitor",10 µM,remaining activity,46%
Cc1ccc(C(=O)NCc2ccsc2)cc1C#Cc1cn(C(C)C)c2ncnc(N)c12,"enzyme activity, inhibitor",1 µM,activity vs control,74%
Oc1cccc(-c2nc(N3CCOCC3)c3oc4ncccc4c3n2)c1,"enzyme activity, inhibitor",10 µM,remaining activity,93%
O=C(Nc1cnn2ccc(N3CCC[C@@H]3c3cc(F)ccc3F)nc12)N1CC[C@H](O)C1,"enzyme activity, inhibitor, FRET",1 µM,inhibition,100%
CS(=O)(=O)N1CCCC(NC(=O)[C@H](CCC2CCCCC2)NC(=O)c2ccc(CNc3ncnc4c3nnn4-c3ccccc3)cc2)C1 (stereo partly drawn),"cell-free assay, competition with immobilised ligand",0.1 µM,remaining binding,100%
O=C(Nc1cccc(Cl)c1)Nc1cccc(C(=O)Nc2ccc3[nH]ncc3c2)c1,"enzyme activity, inhibitor, FRET",1 µM,inhibition,47.4%
CCCOc1ccc([C@H]2[C@H](C(=O)O)[C@@H](c3ccc4c(c3)OCO4)CN2CC(=O)Nc2c(CC)cccc2CC)cc1,"cell-free assay, competition with immobilised ligand",1 µM,remaining binding,84%
Cc1[nH]c(/C=C2\C(=O)Nc3ccc(F)cc32)c(C)c1C(=O)N[C@H]1CCN(C(=O)N(C)C)C1,"enzyme activity, inhibitor",1 µM,remaining activity,5%
O=C1NC(=O)c2cc(Nc3ccc(F)cc3)c(Nc3ccc(F)cc3)cc21,cell-free assay,0.5 µM,remaining signal,93.6%
O=C(NCc1ncc(C(F)(F)F)cc1Cl)c1ccc2c(c1)C1(CCS(=O)(=O)CC1)[C@@H](C1CC1)N2S(=O)(=O)c1ccc(F)cc1,"cell-free assay, competition with immobilised ligand",1 µM,remaining binding,75%
Nc1ncnc2occ(-c3ccc(NC(=O)Nc4cc(C(F)(F)F)ccc4F)cc3)c12,cell-free assay,20 µM,remaining signal,0%
O=C1Nc2ccc(Cl)cc2C1=Cc1cc(Cl)c(O)c(Cl)c1,cell-free assay,0.5 µM,remaining signal,87.4%
COc1cc(-c2cn(C3CCc4ccccc4N(CC(F)(F)F)C3=O)nn2)ccc1-n1ccc(C)n1 (stereo not drawn),"cell-free assay, competition with immobilised ligand",1 µM,remaining binding,63%
CN(c1nccc(-c2cnn3ncccc23)n1)C1CC1,cell-free assay,1 µM,remaining signal,100%
CNC(=O)Nc1ccc2c(c1)CC[C@@]21OC(=O)N(CC(=O)N(Cc2ccc(F)cc2)[C@@H](C)C(F)(F)F)C1=O,"cell-free assay, competition with immobilised ligand",1 µM,remaining binding,81%
O=C(Nc1cccc(F)c1)Nc1cccc(C(=O)Nc2ccc3[nH]ncc3c2)c1,"enzyme activity, inhibitor, FRET",1 µM,inhibition,51.3%
CCC(=N\O)/C(C)=C/c1ccc(F)cc1,"cell-free assay, competition with immobilised ligand",1 µM,remaining binding,83%
FC(F)(F)Oc1cccc(-c2cnc3ccc(-c4ccncc4)nn23)c1,"enzyme activity, inhibitor, radiometric",5 µM,activity vs control,15%
